L major viab: Leishmania major promastigote growth inhibition, primary screen; inhibition, % at 10 µM; AID 1063, 2008; 200,000 compounds, 9% hits; Leishmania major promastigotes, resazurin fluorescence viability; in the data active means inhibition above about 50%;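 further: promastigotes grown with compound for 44 hours at 28 °C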
MPTP block: mitochondrial permeability transition pore inhibitors, primary screen, biochemical, isolated mouse mitochondria, absorbance. 360,000 compounds, 1.4% hits. Ca2+ swelling absorbance, 30 min. inhibition, % at 10 µM. AID 602449, 2012;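 active means inhibition of 50% or more, scaled per plate between neutral and stimulator controls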
Hep lipid drop: inhibitors of hepatocyte lipid droplet formation, primary screen, imaging, high-throughput imaging, BODIPY stain. AML12 mouse hepatocytes, oleate lipid droplets. inhibition, % at 6.5 µM. 240,000 compounds, 0.4% hits;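 active means lipid droplet intensity inhibited by at least 50%, with more than 500 cells counted; inconclusive means wells with under 300 cells, treated as cytotoxic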
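Assay system: AML12 hepatocytes (mouse) / Also added: 100 µM oleic acid challenge / Times: overnight treatment with compound plus oleate / Detection: high-content imaging of BODIPY-stained droplets and DAPI nuclei / Evaluation: % inhibition of lipid droplet signal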
DTT redox prof: compounds producing H2O2 with reducing agent – biochemical, NIH compound library profiling, artefact control for MLSCN library redox annotation, primary screen. DTT-dependent redox cycling H2O2, phenol red/HRP absorbance; 100% = 100 µM peroxide control, 0% = buffer. activation, % at 10 µM. 200,000 compounds, 0.03% hits;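 active means activation of at least 50% relative to the plate's high and low controls in the primary single-dose screen; inactive means activation below 50%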;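 further: compound incubated with DTT at 0.8 mM final as the reducing agent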
T cruzi repl: inhibitors of intracellular T. cruzi growth, primary screen, luminescence, NIH3T3 host cells; T. cruzi beta-gal in NIH3T3, 90 h; inhibition, % (no concentration beside the values); 300,000 compounds, 1.4% hits; AID 1885, 2009;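 active means mean inhibition across valid replicates above about 55%, limit read from the data; inconclusive means mean below that limit but half or more replicates reach it; inactive means mean below it, under half of replicates reach it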;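 further: signal also drops with host cell toxicity which is not excluded here; higher percent means less beta-gal luminescence so fewer parasites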
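compound dosing = single 50 nL compound addition per well in DMSO | material = NIH/3T3 host cells with β-galactosidase reporter T. cruzi | input = 5,000 host fibroblasts per well | timing = ≥90 h infection period, 3 h prior cell attachment | read-out basis = percent inhibition of parasite-derived β-gal signal | detection = GalScreen β-gal luminescence, detergent lysis, 60 min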
Each line names hits and unclear results; the compound was inactive in the other large screens. The full list was thinned out, with hits kept by preference.

CCOC(=O)/C(=C\c1ccc(N2CCC(c3ccccc3)=N2)cc1)C(C)=O	none (no result: L major viab, Hep lipid drop, DTT redox prof, T cruzi repl)
Cc1ccc2nc(NC(=O)c3ccc(S(=O)(=O)N4CCCc5ccccc54)cc3)sc2c1	L major viab 98
CCC(=O)NC(c1cccs1)c1cc([N+](=O)[O-])c2cccnc2c1OC (centres undefined)	none (no result: L major viab, Hep lipid drop, DTT redox prof, T cruzi repl)
Cc1[nH]c2ccccc2c1CCN(Cc1cccnc1)C(=S)Nc1ccc(F)cc1	L major viab 100
O=C(Nc1ccc(Nc2ccccc2)cc1)c1ccc(Cl)cc1[N+](=O)[O-]	none (no result: L major viab, Hep lipid drop, DTT redox prof, T cruzi repl)
CCOC(=O)/C(=C(/C)N)C1CC(=O)NC1=O (centres undefined)	none (no result: L major viab, Hep lipid drop, DTT redox prof, T cruzi repl)
O=C(CC(Nc1ccc(F)cc1)C(=O)O)c1ccccc1 (centres undefined)	L major viab 60.7
O=C(COc1ncnc2ccccc12)NCCC1=CCCCC1	none (no result: Hep lipid drop)
CN1CCN(CCCNC(=O)c2cc3c(-c4ccc(Cl)cc4)nn(C)c3s2)CC1	L major viab 100 (no result: Hep lipid drop)
CC1(C)Cc2c(c(N3CCCC3)nc3sc4c(N5CCN(CCO)CC5)ncnc4c23)CO1	L major viab 74 (no result: T cruzi repl)
Cc1cc(C)c(NC(=S)N(CCCN2CCN(C)CC2)Cc2cccs2)c(C)c1	none
COc1ccc(-n2nnnc2S(=O)(=O)Cc2ccc(C(=O)O)cc2)cc1	none
O=C(c1ccc(Oc2cc(Cl)cc(Cl)c2)o1)N1CCCCC1	none (no result: L major viab, DTT redox prof)
Cc1ccccc1NC(=O)C(C)O/N=C/c1cccc([N+](=O)[O-])c1 (centres undefined)	L major viab 66
O=C(C1CCN(c2ccc(N3CCOCC3)nn2)CC1)N1CCc2ccccc2C1	L major viab 95.2 (no result: Hep lipid drop)
CCc1nc(C(N)=O)c2[nH]c(=O)n(-c3ccc(OC)cc3OC)c2n1	none (no result: L major viab, DTT redox prof)
CN1CCN(c2ccc(Nc3ccnc4cc(Cl)ccc34)cc2)CC1	T cruzi repl 60.3 (no result: L major viab, DTT redox prof)
CCN1CCN(CCOCCOc2ccccc2)CC1	none (no result: L major viab, DTT redox prof)
COc1cccc(OC)c1C(=O)Nc1cc(C)nn1-c1nc2ccccc2[nH]1	L major viab 65.8
COc1ccc(C(=O)NCCCN2CCOCC2)cc1	none (no result: L major viab, DTT redox prof)
C=Cc1ccc(Cn2c(C)c(C(=O)NCc3ccc(Cl)c(Cl)c3)sc2=O)cc1	none (no result: L major viab, Hep lipid drop, DTT redox prof, T cruzi repl)
N#CCc1ccc(NC(=O)/C=C/c2ccc([N+](=O)[O-])o2)cc1	L major viab 100.6
CCCNC(=O)C1(C)CCN(C(=O)c2ccc3snnc3c2)C1 (centres undefined)	none (no result: L major viab, Hep lipid drop, DTT redox prof, T cruzi repl)
COc1ccc2c(c1)[nH]c1c(N3CCSCC3)ncnc12	none (no result: L major viab, DTT redox prof)
Cc1ccc(N(C(=O)c2snc(C(N)=O)c2N)C(C(=O)NC2CCCC2)c2ccncc2)cc1 (centres undefined)	none (no result: L major viab, DTT redox prof)
Cc1nn(CC(=O)OCC(=O)Nc2ccccc2[N+](=O)[O-])c(C)c1[N+](=O)[O-]	L major viab 64.9
O=[N+]([O-])c1ccc(N2CCN(S(=O)(=O)c3ccccc3)CC2)cc1	none (no result: L major viab, DTT redox prof)
CCN(CC)CCCNC(=O)c1cc2c(-c3ccc(Cl)cc3)nn(C)c2s1	L major viab 100 (no result: Hep lipid drop)
COc1ccc(CC(=O)Nc2nc(OCC(F)(F)F)cnc2-c2ccc(Cl)cc2Cl)cc1	none (no result: L major viab, Hep lipid drop, DTT redox prof, T cruzi repl)
Cc1nc2ccccn2c1C(=O)CSc1ccccc1Cl	none (no result: Hep lipid drop)
Cc1nn(C)c(C)c1C(C)NC(=O)c1cc(COc2ccc(F)c(F)c2)on1 (centres undefined)	none (no result: L major viab, DTT redox prof)
Cc1ccc(C23CC4CC(CC(NC(=O)NCCN(C)C)(C4)C2)C3)cc1	L major viab 99, T cruzi repl 59
Cc1cccc2cc(C#N)c(SCCN3CCCCC3)nc12	L major viab 99.8 (no result: MPTP block, Hep lipid drop)
Cc1ccc(Nc2nc(-c3cccnc3)cs2)cc1Cl	T cruzi repl 59 (no result: L major viab, DTT redox prof)
Cc1ccc(Cn2c(CN(C)Cc3ccccc3)nc3c2c(=O)n(C)c(=O)n3C)cc1	L major viab 73
Cc1ccnc(NC(=O)c2ccc([N+](=O)[O-])o2)c1	L major viab 99
CCOC(=O)c1c(NC(=O)CCl)sc(CN(C)C)c1-c1ccccc1	L major viab 91
O=C(NN1CCCCC1)c1ccc(COc2ccc(Cl)cc2)cc1	none
O=C(Nc1ccncc1Cl)c1ccncc1	none (no result: L major viab, DTT redox prof)
COc1ccc(CNCc2ccncc2)cc1OC	none (no result: L major viab, Hep lipid drop, DTT redox prof)
COc1ccccc1CC(=O)Nc1ccc2nc(C)sc2c1	L major viab 61
O=C(NCc1ccco1)/C(=C/c1cccc(C(F)(F)F)c1)c1nc2ccccc2[nH]1	L major viab 80
CCC(=O)NC(c1ccc(OC)c(OC)c1)c1cc(Cl)c2cccnc2c1O (centres undefined)	L major viab 90.4, T cruzi repl 62.4
Cc1cc(C(=O)COC(=O)CC2Sc3ccccc3NC2=O)c(C)n1-c1cccc(C(F)(F)F)c1 (centres undefined)	L major viab 97
N/C(Cc1ccc(Cl)cc1)=N\OC(=O)c1cccc2ccccc12	L major viab 99, T cruzi repl 65 (no result: Hep lipid drop)
Cc1ccnc(NC(=O)C2CCN(S(=O)(=O)c3cccc4nsnc34)CC2)c1	none
COc1ccc(-c2cc(C(F)F)n3ncc(C(=O)N4CCN5CCCC5C4)c3n2)cc1 (centres undefined)	L major viab 60
COc1ccccc1NC(=S)N(Cc1ccc(C)cc1)Cc1cccnc1	none
N=c1c2c(n(Cc3ccc(Br)cc3)c3c1CCC3)CCCC2	L major viab 100, T cruzi repl 67
Cc1ccc(NC(=O)NC2CCCN2S(=O)(=O)c2ccc(Cl)cc2)cc1 (centres undefined)	L major viab 62.4
COC(=O)C1=C(N)Oc2c(oc(CO)cc2=O)C1c1ccc(F)cc1 (centres undefined)	none (no result: L major viab, DTT redox prof)
Clc1ccc(-n2c(SC/C=C/c3ccccc3)nnc2-c2cccnc2)cc1	L major viab 74
CCC(=O)Nc1nc(-c2ccccc2)ns1	none
CCC(c1nnnn1CCc1ccccc1)N(Cc1ccco1)Cc1cc2cc(C)cc(C)c2[nH]c1=O (centres undefined)	L major viab 90
O=C(CC1C(=O)NCCN1Cc1c(F)cccc1Cl)NCc1ccccc1 (centres undefined)	none
O=C(CN1CCN(c2ccccn2)CC1)N(c1ccccc1)c1ccc2ccccc2c1	L major viab 97.1 (no result: Hep lipid drop, T cruzi repl)
COc1ccccc1NC(=S)N(CCc1nc2cc(C)c(C)cc2[nH]1)Cc1cccnc1	L major viab 57.1 (no result: Hep lipid drop)
CCCCNCCOCCOc1ccc(F)cc1	L major viab 92 (no result: Hep lipid drop)
CCc1nnc(NS(=O)(=O)c2ccc(N/C=C\C(=O)c3ccc4ccccc4c3)cc2)s1	L major viab 53.9

Source: PubChem BioAssay
